From PubChem BioAssay
The list is not random: actives were taken first. Their share in the collection is about 2.6%.
CHO parental Ca: signal in parental CHO cells, OX1R antagonist counter-screen; inhibition, % at 5.6 µM; parental CHO-K1, ATP-induced calcium, Fluo-8 fluorescence; 0.63% of 330,000 active;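 active means inhibition above that plate's mean sample inhibition plus 3 SD, cut at about 26% in these data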;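 further: 0% = ATP-challenged DMSO wells and 100% = DMSO wells without ATP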
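Material: parental CHO cells / Compound: single nominal dose of 5.6 µM per compound / Signal: Fluo-8 fluorescence / Replicates: singlicate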
OXTR potentiate: potentiators of human oxytocin receptor | P30559 | CHO-OTR cells, Fluo-8 calcium fluorescence, potentiator mode; 0% = oxytocin EC15, 100% = EC100 | activation, % at 3 µM | 0.061% of 320,000 active;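 active means activation above that plate's cutoff, the mean activation of tested compounds plus 3 SD, cut at about 6.6% in these data, passing the limit was not always enough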;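 further: 100% uses oxytocin at 75 nM as the full agonist control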
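Assay system: CHO cell line stably expressing human OTR. Reagent: EC15 oxytocin agonist. Dosing: single dose, 3.0 µM nominal final compound concentration. Timing: compound 6 min at room temperature before oxytocin, 100 s read. Signal: kinetic Fluo-8 calcium fluorescence. Controls: oxytocin EC15 low and EC100 high.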
OXTR ag: activates the human oxytocin receptor | activation, % at 3 µM | AID 2435 | CHO-OTR cells, Fluo-8 calcium fluorescence; normalized: DMSO 0%, oxytocin 100% | 0.32% of 320,000 active;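 active means activation above the mean of all tested compounds plus 3 SD, cutoff set per screening run, cut at about 20% in these data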;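 further: peak over basal fluorescence ratio from a 100 s FLIPR kinetic read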
V1R ag counter: V1a receptor agonism, counter-screen for OXTR agonists; CHO-V1R cells, Fluo-8 calcium fluorescence, agonist mode; 0% DMSO, 100% 3 nM vasopressin; activation, % at 3 µM; 0.25% of 320,000 active;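 active means activation above the mean activation of all tested compounds plus 3 SD, per screening run, cut at about 20% in these data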;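 further: signal is peak over basal fluorescence ratio across a 100 second FLIPR read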
OX1R antag-1: blocks the human orexin 1 receptor | O43613 | AID 485270 | 1.8% of 330,000 active | OX1R-expressing cells, FRET antagonist read-out | inhibition, % at 6.6 µM; in the data active means inhibition mostly above about 38%, no sharp cut-off; inactive means mostly below about 40%;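 further: 0% = agonist challenge alone and 100% = reference antagonist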
Target sequence (O43613 whole entry, looked up): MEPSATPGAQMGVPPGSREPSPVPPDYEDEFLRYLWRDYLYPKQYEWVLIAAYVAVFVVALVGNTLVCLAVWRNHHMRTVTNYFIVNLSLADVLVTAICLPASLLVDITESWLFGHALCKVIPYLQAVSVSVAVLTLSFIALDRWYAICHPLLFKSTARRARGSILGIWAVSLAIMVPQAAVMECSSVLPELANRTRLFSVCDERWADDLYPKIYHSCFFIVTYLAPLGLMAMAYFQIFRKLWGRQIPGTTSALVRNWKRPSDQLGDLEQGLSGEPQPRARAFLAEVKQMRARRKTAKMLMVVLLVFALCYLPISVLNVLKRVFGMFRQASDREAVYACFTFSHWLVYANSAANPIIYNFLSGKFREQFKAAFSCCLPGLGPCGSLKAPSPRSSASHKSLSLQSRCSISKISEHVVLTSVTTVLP
OX1R antag-2: blocks the human orexin 1 receptor. CHO/OX1R cells, Fluo-8 calcium fluorescence, orexin A. inhibition, % at 5 µM. 0.43% of 330,000 active. AID 434989;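 active means inhibition above its plate's threshold, mean inhibition of all tested compounds on the plate plus 3 SD, cut at about 37% in these data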;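 further: 0% = orexin A challenge wells and 100% = SB-334867-A antagonist wells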
OX1R Ca confirm: confirmation of human orexin 1 receptor antagonists | shares compounds with OX1R antag-2 | AID 492963 | CHO/OX1R cells, orexin A calcium Fluo-8 fluorescence | 38% of 1,100 active | inhibition, % at 5 µM; in the data active means inhibition above about 29%;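 further: 0% = agonist challenge alone and 100% = reference antagonist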
CHO Ca counter: counter-screen: parental CHO calcium response change, triplicate; 9.3% of 1,100 active; shares compounds with OX1R antag-2; inhibition, % at 5.6 µM; AID 492965; parental CHO-K1, ATP-induced calcium, Fluo-8 fluorescence;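 active means inhibition above a per-plate limit, the mean inhibition of that plate's test compounds plus 3 SD, cut at about 25% in these data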;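 further: 0% = ATP challenge with DMSO and 100% = DMSO without ATP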
OX1R HTRF confirm: OX1R (human) antagonism, HTRF confirmed; shares compounds with OX1R antag-1; inhibition, % at 6.6 µM; OX1R-expressing cells, HTRF antagonist assay; 49% of 1,800 active; in the data active means inhibition above about 55%;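 further: CHO cells expressing OX1R stimulated with orexin A at about EC80; 0% = agonist challenge alone and 100% = reference antagonist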
CHO-K1 HTRF cnt: counter-screen for OX1R antagonists: effect in parental CHO-K1 cells. HTRF counterscreen. 48% of 1,800 active. shares compounds with OX1R antag-1. inhibition, % at 6.6 µM; in the data active means inhibition above about 17%;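 further: 0% = agonist challenge with vehicle and 100% = vehicle alone without agonist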
* hit, by the source's call; · = no result shown.

SMILES	CHO parental Ca	OXTR potentiate	OXTR ag	V1R ag counter	OX1R antag-1	OX1R antag-2	OX1R Ca confirm	CHO Ca counter	OX1R HTRF confirm	CHO-K1 HTRF cnt
O=S(=O)(c1cccs1)N1CCN(CCOc2ccc(Cl)cc2)CC1	-4.1	-11.4	10.4	8.5	11.3	2.1	·	·	·	·
COc1ccccc1N1CCN(C(=O)c2cccc(N3C(=O)NC4CC3(C)Oc3c(OC)cccc34)c2)CC1 (stereo not given)	-25.4	-6.5	-0.4	1.0	22.6	-25.9	·	·	·	·
CC(C)c1cc(-c2cc(C(=O)Nc3ccccc3)on2)nc(NCC2CC2)n1	-8.5	-12.4	-1.1	1.5	17.0	-12.7	·	·	·	·
Nn1c(-c2cccs2)nc2sc3c(c2c1=O)CCCC3	-31.4	-10.6	0.9	2.6	111.1*	44.9*	19.8	5.0	81.4*	5.6
CCn1nc(C)c(CN2CCc3c([nH]c4ccccc34)C2c2ccc(F)c(OC)c2)c1C (stereo not given)	-19.8	-9.3	-0.8	0.3	24.4	-38.5	·	·	·	·
Cc1cc(C)c2c(N)c(C(=O)N/N=C/c3cccs3)sc2n1	0.8	-0.1	-3.0	-1.5	84.7*	53.1*	-1.9	-9.5	95.4*	6.8
COc1ccccc1N(CC(=O)NC1CCCC1)C(=O)c1oc(C(C)(C)C)cc1C	-23.6	-1.7	-3.2	-1.1	52.3*	40.8*	20.0	3.5	64.0*	0.8
COc1ccc(OC(C)C(=O)Nc2ccc([N+](=O)[O-])cc2)cc1 (stereo not given)	-9.3	-14.9	3.4	5.7	16.2	-1.2	·	·	·	·
COC(=O)CSc1nc(-c2ccccc2)nc2ccc(F)cc12	-20.1	-4.4	-1.4	-1.4	16.9	-32.8	·	·	·	·
Cc1ccccc1N(CC(=O)NC1CCCC1)C(=O)c1oc(C(C)(C)C)cc1C	-21.3	-7.8	-1.1	0.9	93.4*	37.5	57.5*	-9.4	85.8*	1.8
O=C(c1ccc([N+](=O)[O-])s1)N1CCc2ccccc21	-1.3	-7.5	0.1	-0.4	7.0	-4.7	·	·	·	·
COC(=O)c1ccccc1NC(=O)c1sc(=S)n(C)c1N	18.2	-18.9	-2.0	0.3	93.3*	77.8*	97.4*	-10.7	94.4*	1.4
Cc1nnc2ccc(-c3ccc(NS(=O)(=O)c4ccc(F)cc4F)cc3)nn12	-16.8	5.3	3.0	1.5	9.4	5.0	·	·	·	·
Cc1ccc(N(C)S(=O)(=O)c2cccc(C(=O)NCC(c3cccs3)N3CCOCC3)c2)cc1 (stereo not given)	-31.0	1.0	-2.8	-0.7	78.4*	46.8*	38.3*	-16.9	93.9*	2.7
Cc1ccc2cc(C)c3nnc(SCC(=O)Nc4nc5c(s4)CCCC5)n3c2c1C	-19.6	-2.2	-1.9	-1.1	84.3*	34.4	40.9*	-10.4	74.8*	-0.4
CCn1c(SCC(=O)Nc2nc(-c3ccccc3)cs2)nnc1-c1ccccc1	-13.8	-9.0	-0.7	2.7	62.0*	54.1*	14.5	2.1	72.0*	0.1
CCN(CC)S(=O)(=O)c1ccc2oc(C(=O)NCc3ccc(F)cc3)c(C)c2c1	19.7	-4.2	4.8	7.8	13.2	24.6	0.5	-4.7	·	·
C=CCn1c(SCC(=O)Nc2cc3oc4ccccc4c3cc2OC)nnc1-c1cnccn1	-11.8	-0.5	-1.2	5.5	90.8*	57.2*	65.7*	-7.0	90.5*	3.4
O=C(N/C(=C\c1ccccc1)C(=O)N1CCOCC1)c1ccccc1Br	-10.1	-8.4	0.7	0.2	14.9	-0.2	·	·	·	·
NC(=O)c1cc(Cc2ccccc2)sc1NC(=O)c1ccco1	-18.8	-7.9	0.7	-0.4	25.7	-14.8	·	·	·	·
Cn1c2ccc(Cl)cc2c2nc3ccccc3nc21	-14.4	7.0	-1.1	-1.0	90.7*	31.1	40.3*	-9.0	91.8*	-0.6
